Assay results as given in ChEMBL document CHEMBL1145941, “Design, synthesis, and biological evaluation of indenoisoquinoline topoisomerase I inhibitors featuring polyamine side chains on the lactam nitrogen” (2003).

How the values were obtained:
HCT-116 = test: Cytotoxicity against human colon HCT116 cancer cell lines.; assay type: functional
[1] = system: Panel (Carcinoma cell lines); test: Mean graph midpoint for growth inhibition of all human cancer cell lines.; assay type: functional; design: unit: µM
Procedure, shortened: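 Mean graph midpoint from the NCI screen, about 55 human cancer cell lines, test range 10^-8 to 10^-4 M. Computed as the average GI50 across all lines tested, with GI50 values below or above the range set to 10^-8 M or 10^-4 M.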

UACC-62 = test: Cytotoxicity against human melanoma UACC-62 cancer cell lines.; assay type: functional
[2] = target: T1, DNA topoisomerase 1 (Homo sapiens) (UniProt P11387); test: Inhibitory activity against DNA topoisomerase I; greater activity than the parent compound 1
T1 sequence (whole entry): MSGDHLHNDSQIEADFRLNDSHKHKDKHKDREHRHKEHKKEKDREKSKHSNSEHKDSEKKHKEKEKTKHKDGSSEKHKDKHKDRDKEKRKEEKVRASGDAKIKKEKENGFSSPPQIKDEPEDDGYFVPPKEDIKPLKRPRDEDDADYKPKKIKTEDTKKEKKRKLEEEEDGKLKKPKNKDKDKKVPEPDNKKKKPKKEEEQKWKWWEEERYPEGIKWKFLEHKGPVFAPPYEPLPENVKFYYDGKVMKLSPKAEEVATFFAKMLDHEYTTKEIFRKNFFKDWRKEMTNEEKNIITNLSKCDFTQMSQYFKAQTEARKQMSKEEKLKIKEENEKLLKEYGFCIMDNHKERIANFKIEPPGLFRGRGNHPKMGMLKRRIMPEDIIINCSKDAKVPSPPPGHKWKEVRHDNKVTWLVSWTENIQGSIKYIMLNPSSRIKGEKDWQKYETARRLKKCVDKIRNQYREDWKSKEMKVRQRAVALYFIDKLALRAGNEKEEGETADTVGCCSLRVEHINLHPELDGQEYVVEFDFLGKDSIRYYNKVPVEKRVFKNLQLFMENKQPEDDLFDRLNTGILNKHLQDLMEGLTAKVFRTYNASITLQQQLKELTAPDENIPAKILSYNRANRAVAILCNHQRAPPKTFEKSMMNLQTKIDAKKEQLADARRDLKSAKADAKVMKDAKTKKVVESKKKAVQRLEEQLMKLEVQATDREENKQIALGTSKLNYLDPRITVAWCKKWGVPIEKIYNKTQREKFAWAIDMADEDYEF

OVCAR-3 = test: Cytotoxicity against human ovarian OVCAR-3 cancer cell lines.; assay type: functional
SN12C = test: Cytotoxicity against human renal SN12C cancer cell lines.; assay type: functional
DU-145 = test: Cytotoxicity against human prostate DU-145 cancer cell lines.; assay type: functional
SF-539 = test: Cytotoxicity against human CNSSF-539 cancer cell lines.; assay type: functional
HOP-62 = test: Cytotoxicity was determined in human lung HOP-62 cancer cell lines; assay type: functional
MDA-MB-435 = test: Cytotoxicity against human breast […] cancer cell lines.; assay type: functional
[3] = target: T1, DNA topoisomerase 1 (Homo sapiens); test: Compound was tested for its inhibitory activity against DNA topoisomerase I; No activity

Row | Structure (SMILES) | GI50 (HCT-116) | MGM [1] | GI50 (UACC-62) | Activity [2] | GI50 (OVCAR-3) | GI50 (SN12C) | GI50 (DU-145) | GI50 (SF-539) | GI50 (HOP-62) | GI50 (MDA-MB-435) | Activity [3]
1 | COc1cc2c3c(n(CCCNCCN)c(=O)c2cc1OC)-c1cc2c(cc1C3=O)OCO2.Cl.Cl | 560 nM | 0.88 | 650 nM | greater activity than compound 1 | 700 nM | 370 nM | 720 nM | 430 nM | 380 nM | 1600 nM | 
2 | COc1cc2c3c(n(CCCOC(=O)C(F)(F)F)c(=O)c2cc1OC)-c1cc2c(cc1C3=O)OCO2 | 18 nM | 0.15 | < 10 nM | greater activity than compound 1 | 70 nM | < 10 nM | 660 nM | < 10 nM | < 10 nM | 30 nM | 
3 | COc1cc2c3c(n(CCCNCCNCCN)c(=O)c2cc1OC)-c1cc2c(cc1C3=O)OCO2.Cl.Cl.Cl | 900 nM | 2.4 | 2600 nM | greater activity than compound 1 | 1700 nM | 2500 nM | 1200 nM | 550 nM | 2800 nM | 2700 nM | 
4 | COc1cc2c3c(n(CCCN(CCO)CCO)c(=O)c2cc1OC)-c1cc2c(cc1C3=O)OCO2.Cl | < 10 nM | 0.07 | < 10 nM |  | 130 nM | < 10 nM | < 10 nM | < 10 nM | < 10 nM | 80 nM | 
5 | COc1cc2c3c(n(CCCNCCNCCCN)c(=O)c2cc1OC)-c1cc2c(cc1C3=O)OCO2.Cl.Cl.Cl | 1300 nM | 3 | 1900 nM |  | 8100 nM | 1700 nM | 4600 nM | 8600 nM | 2900 nM | 3400 nM | 
6 | COc1cc2c3c(n(CCCN(C)C)c(=O)c2cc1OC)-c1cc2c(cc1C3=O)OCO2 | 120 nM | 0.35 | 540 nM | greater activity than compound 1 | 1400 nM | 900 nM | 140 nM | 190 nM | 18 nM | 650 nM | 
7 | COc1cc2c3c(n(CCN)c(=O)c2cc1OC)-c1cc2c(cc1C3=O)OCO2.Cl | 68 nM | 0.34 | 140 nM | greater activity than compound 1 | 860 nM | 360 nM | 400 nM | 1300 nM | 580 nM |  | 
8 | COc1cc2c3c(n(CCCNCCCNCCN)c(=O)c2cc1OC)-c1cc2c(cc1C3=O)OCO2.Cl.Cl.Cl | 23000 nM | 41 | 37000 nM | greater activity than compound 1 | 20000 nM | 20000 nM | 52000 nM | 38000 nM |  | 38000 nM | 
9 | COc1cc2c3c(n(CCCNCCCNCCCN)c(=O)c2cc1OC)-c1cc2c(cc1C3=O)OCO2.Cl.Cl.Cl | 43000 nM | 59 | 44000 nM |  | 880 nM | 33000 nM | > 100000 nM | > 100000 nM |  | 68000 nM | 
10 | C[C@@]1(O)C(=O)OCc2c1cc1n(c2=O)Cc2cc3ccccc3nc2-1 | 30 nM | 0.04 | < 10 nM | greater activity than compound 1 | 220 nM | 20 nM | < 10 nM | < 10 nM | < 10 nM | 40 nM | 
11 | COc1cc2c3c(n(CCCNCCCN)c(=O)c2cc1OC)-c1cc2c(cc1C3=O)OCO2 | 1300 nM | 3.2 | 3400 nM | greater activity than compound 1 | 3100 nM | 2300 nM | 3100 nM | 1200 nM | 1600 nM | 2500 nM | 
12 | COc1cc2c3c(n(C)c(=O)c2cc1OC)-c1cc2c(cc1C3=O)OCO2 | 35000 nM | 20 | 4200 nM |  |  | 68000 nM | 37000 nM | 41000 nM | 1300 nM | 96000 nM | 
13 | COc1cc2c3c(n(CCCNCCCNCCCNCCCN)c(=O)c2cc1OC)-c1cc2c(cc1C3=O)OCO2.Cl.Cl.Cl.Cl | 1500 nM | 2 | 1700 nM |  | 1600 nM | 1600 nM | 1400 nM |  | 3000 nM | 1400 nM | No activity
14 | COc1cc2c3c(n(CCN(C)C)c(=O)c2cc1OC)-c1cc2c(cc1C3=O)OCO2.O=CO | 660 nM | 3.1 | 1200 nM |  | 10000 nM | 4400 nM | 1900 nM | 900 nM | 1100 nM | 6100 nM | 
15 | COc1cc2c3c(n(CCCNCC(OC)OC)c(=O)c2cc1OC)-c1cc2c(cc1C3=O)OCO2 | 180 nM | 2.1 | 2860 nM | greater activity than compound 1 | 6900 nM |  | 540 nM | 6700 nM | 450 nM | 10800 nM | 
